Results of several laboratories.
Protocols differ between the studies behind these lines.
FGFR1: Fibroblast growth factor receptor 1 (FGFR1, Homo sapiens, UniProt P11362)

| SMILES | target | test | conditions | endpoint | value |
| --- | --- | --- | --- | --- | --- |
| CC/C(=N\NC(=O)NCc1cccc(O)c1)c1ccc(O)c(C)c1O | FGFR1 | enzyme activity, inhibitor | 0.1 µM | inhibition | 6.1% |
| CCCS(=O)(=O)Nc1ccc(F)c(C(=O)c2c[nH]c3ncc(-c4ccc(Cl)cc4)cc23)c1F | FGFR1 | enzyme activity, inhibitor | 1 µM | inhibition | < 10% |
| CN(c1nccc(-c2cnn3ncccc23)n1)C1CC1 | FGFR1 | binding | 1 µM | remaining binding | 75% |
| Cc1ccc(C(=O)Nc2ccc(CN3CCN(C)CC3)c(C(F)(F)F)c2)cc1C#Cc1cnc2cccnn12 | FGFR1 | cell-free assay | 23.5 nM | remaining signal | 4.8% |
| CSc1cccnc1N1CCN(Cc2nc3ccccc3[nH]2)CC1 | FGFR1 | cell-free assay, competition with immobilised ligand | 1 µM | remaining binding | 100% |
| CCN(CC)CCNC(=O)c1c(C)[nH]c(/C=C2\C(=O)Nc3ccc(F)cc32)c1C | FGFR1 | cell-free assay | 0.5 µM | remaining signal | 66.1% |
| Cc1cc(C)c(-n2ccn3nc(-c4cccnc4)cc23)cc1NC(=O)c1cc(C#N)cc(S(F)(F)(F)(F)F)c1 | FGFR1 | cell-free assay, competition with immobilised ligand | 0.1 µM | remaining binding | 85.5% |
| COc1cc(/C=C/C(=O)c2ccc(NC3=C(Cl)C(=O)c4ccccc4C3=O)cc2)cc(OC)c1OC | FGFR1 | enzyme activity, inhibitor, ADP detection | 1 µM | inhibition | > 70% |
| C[C@@H]1CN(c2cc(-c3n[nH]c4ccc(OC5(C)CC5)cc34)ncn2)C[C@H](C)O1 | FGFR1 | cell-free assay, competition with immobilised ligand | 0.1 µM | remaining binding | 100% |
| O=C1NC(=O)c2cc(Nc3ccc(F)cc3)c(Nc3ccc(F)cc3)cc21 | FGFR1 | cell-free assay | 0.5 µM | remaining signal | 92.1% |
| CNC(=O)c1cc(Oc2ccc(NC(=O)Nc3ccc(Cl)c(C(F)(F)F)c3)cc2)ccn1 | Fibroblast growth factor receptor 1 (FGFR1, Homo sapiens, UniProt P11362, V561M) | cell-free assay | 10 µM | inhibition | 84% |
| C=CC(=O)Nc1cc(Nc2nccc(Nc3cc(Cl)c(F)cc3C(C)(C)O)n2)c(OC)cc1N1CC[C@@H](N(C)C)C1 | FGFR1 | enzyme activity, inhibitor | 1 µM | inhibition | 3% |
| COc1cc2ncnc(Nc3ccc(Oc4ccccc4)cc3C)c2cc1OC | FGFR1 | enzyme activity, inhibitor | 1 µM | inhibition | 5% |
| CCC(=N\O)/C(C)=C/c1ccc(F)cc1 | FGFR1 | cell-free assay, competition with immobilised ligand | 1 µM | remaining binding | 100% |
| Clc1ccc(Nc2nnc(Cc3ccncc3)c3ccccc23)cc1 | FGFR1 | cell-free assay | 0.5 µM | remaining signal | 97.2% |
| CCC(=O)N[C@@H]1CC[C@H](C(=O)N(C)c2ccc(-c3nc4ccccc4o3)cc2)C1 | FGFR1 | cell-free assay, competition with immobilised ligand | 1 µM | remaining binding | 87% |
| C/C=C/C(=O)Nc1ccc(-n2nc3c(=O)[nH]nc(N)c3c2-c2oc3ccc(C)cc3c2C)cc1 | FGFR1 | enzyme activity, inhibitor, ELISA | 10 nM | inhibition | 20.2% |
| CC(C)(O)c1cncc(-c2nc3ccc(F)cc3n2C2CC2)c1 | FGFR1 | cell-free assay, competition with immobilised ligand | 1 µM | remaining binding | 100% |
| Oc1cccc(-c2nc(N3CCOCC3)c3oc4ncccc4c3n2)c1 | FGFR1 | cell-free assay | 0.5 µM | remaining signal | 91.7% |
